Laboratory results from ChEMBL document CHEMBL1955800, “Synthesis and biological validation of novel pyrazole derivatives with anticancer activity guided by 3D-QSAR analysis” (Bioorg Med Chem, 2012).

Columns and labels:
NCI-H23 [1] = experiment: Growth inhibition of human NCI-H23 cells after 48 hrs by MTS assay; type: functional, cell-based; conditions: NCI-H23, 48 h
In short: (§1)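 Seeded at 5 × 10³ cells/well in F12K (A549) or RPMI 1640 (NCI-H23) with 10% FBS, 37 °C, 5% CO₂, 3 h, then exposed 48 h to compounds at final 100–0.2 µM (10 mM DMSO stocks, 1% DMSO constant). MTS reagent added and incubated at 37 °C. Formazan from metabolically active cells measured, growth relative to untreated control, IC50 derived.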

NCI-H23 [2] = experiment: Antiproliferative activity against human NCI-H23 cells after 48 hrs by BrdU assay; type: functional, cell-based; conditions: NCI-H23, 48 h
In short: (§2)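 Seeded at 5 × 10³ cells/well in RPMI 1640 + 10% FBS, 37 °C, 5% CO₂, 3 h. Compounds from 10 mM DMSO stocks, final 100–0.2 µM with 1% DMSO, 48 h. BrdU (final 10 µM) added for 3 h, then cells fixed and DNA denatured 30 min rt, ELISA absorbance read. DNA synthesis reduction relative to untreated cells, IC50 by curve fit.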

A549 [3] = experiment: Growth inhibition of human A549 cells after 48 hrs by MTS assay; type: functional, cell-based; conditions: A549, 48 h; in short: as §1
A549 [4] = experiment: Antiproliferative activity against human A549 cells after 48 hrs by BrdU assay; type: functional, cell-based; conditions: A549, 48 h; in short: as §2
[5] = Solubility of the compound in DMSO; type: physicochemical

| SMILES | IC50 (NCI-H23 [1]) | IC50 (NCI-H23 [2]) | IC50 (A549 [3]; read-out: IC50) | IC50 (A549 [3]; read-out: pIC50 (converted)) | IC50 (A549 [4]) | solubility [5] |
| --- | --- | --- | --- | --- | --- | --- |
| O=C(N/N=C/c1ccc(F)cc1F)c1cc(-c2ccc(Cl)cc2)nn1Cc1ccc(Cl)nc1 | 13.5 µM | 7.86 µM | 16 µM | 15.8 µM | 9.05 µM |  |
| CC(C)(C)c1ccc(Cn2nc(-c3ccc(Cl)cc3)cc2C(=O)N/N=C/c2ccc(F)cc2F)cc1 | > 100 µM | 21.9 µM | > 100 µM | > 100 µM | > 100 µM |  |
| N#Cc1ccc(/C=N/NC(=O)c2cc(-c3ccc(Cl)cc3)nn2Cc2ccc(Cl)nc2)cc1 | > 100 µM | > 100 µM | > 100 µM | > 100 µM | > 100 µM | Insoluble |
| N=C(NO)c1cc(-c2ccc(Cl)cc2)nn1Cc1ccc(Cl)nc1 | 44.4 µM | 27.9 µM | 50.5 µM | 50.1 µM | 38.3 µM |  |
| CC(C)(C)c1ccc(Cn2nc(-c3ccc(Cl)cc3)cc2C(=N)NO)cc1 | 16.5 µM | 12.3 µM | 17.7 µM | 17.8 µM | 17 µM |  |
| CC(C)(C)c1ccc(Cn2nc(-c3ccc(Cl)cc3)cc2/C(N)=N/OC(=O)c2cccc(O)c2O)cc1 | 21.9 µM | 15.6 µM | 83.2 µM | 83.2 µM | 26.8 µM |  |
| CC(C)(C)c1ccc(Cn2nc(-c3ccc(Cl)cc3)cc2-c2noc(-c3cccc(O)c3O)n2)cc1 | > 100 µM | 0.36 µM | > 100 µM | > 100 µM | 1.54 µM |  |

Now those with a lower IC50 (NCI-H23 [1]), led by results:

| IC50 (NCI-H23 [1]) | IC50 (NCI-H23 [2]) | IC50 (A549 [3]; read-out: IC50) | IC50 (A549 [3]; read-out: pIC50 (converted)) | IC50 (A549 [4]) | solubility [5] | SMILES |
| --- | --- | --- | --- | --- | --- | --- |
| 3.35 µM | 0.57 µM | 5.2 µM | 5.25 µM | 0.7 µM |  | O=C(N/N=C/c1cccc(O)c1O)c1cc(-c2ccc(Cl)cc2)nn1Cc1ccc(Cl)nc1 |
| 3.91 µM | 0.3 µM | 7.8 µM | 7.76 µM | 0.4 µM |  | CC(C)(C)c1ccc(Cn2nc(-c3ccc(Cl)cc3)cc2C(=O)N/N=C/c2cccc(O)c2O)cc1 |
| 3.04 µM | 0.27 µM |  |  |  |  | O=C(N/N=C/c1ccccc1O)c1cc(-c2ccc(Cl)cc2)nn1Cc1ccc(Cl)nc1 |
